# Bioassay records from PubChem.
# C8 TRAIL sens – caspase-8 TRAIL sensitization; inhibition (viability loss, TRAIL sensitization), % at 10 µM; NB7+C8 cells + TRAIL, ATPlite viability luminescence; hit rate 1% among 360,000;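 active = compounds causing at least 50% loss of cell viability in the single-dose screen, relative to plate controls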
# NF-kB expr up – compounds increasing NF-kB expression in human neuronal cells | NF-kB reporter expression; active compounds read high | AID 1239 | hit rate 1.6% among 190,000 | fold change at 12.5 µM; in the data active = fold change above about 3.3
# PPC-1+TRAIL kill – kills PPC-1 cancer cells in the presence of TRAIL | PPC-1 cells + TRAIL, ATPLite viability luminescence | hit rate 0.41% among 220,000 | cell killing (% activity), % at 4 µM or 5 µM;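 active = cell killing above 50% in the first pass at 4 µM, then a duplicate retest at 5 µM averaging 50% or more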
# APP 5'UTR act – APP 5'UTR luciferase reporter activation; SH-SY5Y APP 5'UTR luciferase reporter, luminescence; zero percent = DMSO vehicle wells; activation, % at 2 µM; hit rate 1% among 190,000;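 active = activation above a set limit, based on mean plus 3 SD of controls, cut at about 140% in these data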
# FLuc act counter – affects firefly luciferase, flagging false hits in luciferase stimulation screens. P08659. activation factor at 10 µM. AID 1027. 200,000 tested, under 10 active. ATPlite luciferase biochemical, luminescence, 10 min; 0 = ATP-free wells, 1 = DMSO control;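 active = luciferase activation factor, scaled between plate controls, of at least 2 with compound at 10 µM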
# Target sequence (P08659 whole entry, looked up): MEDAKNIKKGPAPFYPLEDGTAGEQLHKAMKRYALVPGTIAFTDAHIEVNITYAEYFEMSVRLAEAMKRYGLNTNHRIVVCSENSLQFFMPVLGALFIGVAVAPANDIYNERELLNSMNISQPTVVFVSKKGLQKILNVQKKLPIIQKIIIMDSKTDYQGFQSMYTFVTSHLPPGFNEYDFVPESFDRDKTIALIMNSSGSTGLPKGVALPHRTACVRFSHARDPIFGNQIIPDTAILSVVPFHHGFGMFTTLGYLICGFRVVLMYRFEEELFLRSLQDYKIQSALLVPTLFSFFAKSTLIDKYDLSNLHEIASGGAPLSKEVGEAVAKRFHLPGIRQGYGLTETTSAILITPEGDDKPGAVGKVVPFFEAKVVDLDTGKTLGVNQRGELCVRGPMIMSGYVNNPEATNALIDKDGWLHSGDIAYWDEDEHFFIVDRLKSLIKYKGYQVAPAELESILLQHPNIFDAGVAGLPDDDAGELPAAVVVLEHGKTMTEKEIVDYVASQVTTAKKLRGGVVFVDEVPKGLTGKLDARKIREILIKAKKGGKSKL
#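 Assay system: Luciferase/luciferin detection reagent, cell-free biochemical luciferase assay / Also added: ATP substrate / Schedule: 10 min at ambient temperature / Measured by: luminescence measurement of luciferase light output / Benchmarks: low control with PBS replacing ATP, high control enzyme plus ATP without compound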
# FLuc inh counter – inhibits firefly luciferase, flagging false hits in luciferase inhibition screens; AID 1006; ATPLite firefly luciferase biochemical luminescence, 10 min; P08659; inhibition, % at 10 µM; hit rate 1.5% among 200,000;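 active = inhibition above about 50% when tested at 10 µM, limit read from the data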
# Hits are given with their value; n = inactive; x = not tested or not shown. Most compounds without a hit are left out; they make up all but 2.2% or so of the library.
SMILES,C8 TRAIL sens,NF-kB expr up,PPC-1+TRAIL kill,APP 5'UTR act,FLuc act counter,FLuc inh counter
Cc1cc(C(=O)COC(=O)c2ccc[nH]c2=O)c(C)n1-c1ccc(Br)cc1,n,n,n,n,n,n
Cn1cc([N+](=O)[O-])c(C(=O)Nc2nc(-c3ccc(Cl)cc3)cs2)n1,94,n,n,n,n,n
N#C/C(=C\c1ccc(N2CCOCC2)o1)c1nc2ccccc2[nH]1,57,n,n,156,n,85
O=C(Nc1ccc2c(c1)OCCO2)C1c2ccccc2OCC(=O)N1CCCN1CCOCC1 (stereo not given),n,x,x,x,x,x
Cc1cc(C(=O)CSc2nncn2C)c(C)n1-c1ccccc1,n,4.2,n,n,n,69
CC1(C(=O)NS(=O)(=O)c2cccc(OC(F)F)c2)CCN1C(=O)c1cccc(F)c1 (stereo not given),n,x,x,x,x,x
CC(C)(C)n1ncc2c(=O)n(CC(=O)NCc3ccco3)cnc21,n,n,n,n,n,n
CC1(C(=O)Nc2ccccc2F)CCN1C(=O)Cc1cc(F)ccc1F (stereo not given),n,x,x,x,x,x
CCn1c(-c2ccccc2)csc1=Nc1ccc(O)cc1,n,x,n,152,n,n
Cc1ccn2cc(-c3ccc(NC(=O)c4ccco4)cc3)nc2c1,n,n,n,139,n,55
COc1ccc(-c2ccc(SCC(=O)Nc3cccc(C(C)=O)c3)nn2)cc1OC,n,n,n,n,n,60.7
CCC(CO)Nc1ccn2nc(-c3cccs3)cc2n1 (stereo not given),n,x,x,x,x,x
O=C(O)/C=C/C(=O)Nc1ccccc1-c1ccccc1NC(=O)/C=C/C(=O)O,n,n,n,x,n,n
CC1(C)Cc2c(sc(NC(=O)c3ccc(Br)o3)c2C#N)CO1,n,n,n,n,n,64
COc1ccc(C#Cc2cccc(-c3nc(C(=O)N4CCN(C)CC4)cc4c3[C@H](CCO)N(S(=O)C(C)(C)C)C4)c2)cc1OC (stereo not given in full),n,x,x,x,x,x
C(=C\c1nnc(-c2cccs2)o1)/c1ccccc1,n,5,n,n,n,n
CCOC(=O)C1CCCN(C(=O)c2cc(C)n(C(C)(C)C)n2)CC1 (stereo not given),n,x,x,x,x,x
Cc1ccc(/C=C/C(=O)NC2=NCCS2)cc1,76,5.6,n,180,n,86
N#C/C(=N\Nc1ccc(Cl)cc1)C(=N)N1CCCCC1,n,7.41,n,189.7,n,n
CCOC(=O)c1c(C)oc2c1c(C(c1cccnc1)N1CCOCC1)c(O)c1ccccc12 (stereo not given),n,3.6,n,n,n,n
O=C(/C=C/c1ccco1)Nc1scc(-c2ccccc2)c1C(=O)O,54,x,n,x,x,x
Cc1nc2ccc(-c3nc4ccccc4o3)cc2[nH]1,n,7,n,143,n,63
CC(C)(C)C(=O)Nc1ccc(C(=O)Nc2cccc(Oc3ccc(C(=O)O)c(C(=O)O)c3)c2)cc1,n,x,x,x,x,x
CC1(C)CC(=O)C=C(c2ccccc2-c2ccc3cc[nH]c3c2)C1=O,n,x,x,x,x,x
O=C(/C(=C/c1ccc(Cl)cc1)c1nc2ccccc2[nH]1)c1ccccc1,77.9,7.98,n,n,n,n
SMILES,C8 TRAIL sens,NF-kB expr up,PPC-1+TRAIL kill,APP 5'UTR act,FLuc act counter,FLuc inh counter
COc1ccc(S(=O)(=O)Nc2ccccc2)cc1,n,x,x,x,x,x
O=C1CCNc2cc3ccccc3cc21,n,n,52,n,n,n
CCCCCCCCN1C(=O)[C@H](CC(=O)NCCc2ccccc2OC)C[C@@]2(C(=O)OC)CC(C)(C)CC=C12,n,x,x,x,x,x
CCC(=O)Nc1cccc(C(=O)OCC(=O)c2ccccc2Cl)c1,n,n,n,n,n,n
O=C(Nc1ccc2c(c1)OCCO2)c1coc2ccccc2c1=O,n,n,n,n,n,97.1
CN(CC(=O)Nc1ccc(Cl)cc1)C(=O)CN1C(=O)C2CCCCC2C1=O (stereo not given),n,x,x,x,x,x
Nc1[nH]nc2nc(NCc3ccccc3)c3c(c12)CCN(Cc1ccccc1)C3,n,4.29,n,n,n,n
CCN(/C=N/c1sc2c(c1C#N)CCCCC2)CC,n,4.25,n,n,n,n
O=C(CSCc1ccco1)c1cccs1,n,n,n,170,n,n
COc1ccccc1/C=C/C=N/NC(=O)c1ccccn1,n,4.6,n,n,n,n
CC(=O)c1sc(NC(=O)C2COc3ccccc3O2)nc1C (stereo not given),n,n,x,n,n,59.9
Clc1ccc(-c2cc(-c3ccccc3)on2)cc1,n,x,x,x,x,x
COc1ccc(C#Cc2ccc3c(c2)O[C@@H](CN(C)C(=O)Nc2cccc(OC)c2)[C@H](C)CN([C@@H](C)CO)S3(=O)=O)cc1,n,x,x,x,x,x
CC(C)(C)C(=O)Nc1ccc2oc(-c3cc(F)c(F)cc3Cl)nc2c1,n,4.3,n,n,n,n
CCCCCCc1cc2cc(C(=O)NCc3ccccc3)c(=N)oc2cc1O,n,n,n,n,n,n
Cc1nn(-c2ccccc2)c(C)c1/C=N/NC(=O)c1cc(C(C)(C)C)[nH]n1,52,n,n,n,n,n
Oc1ccc(/C=N/N2CCN(C3c4ccccc4-c4ccccc43)CC2)cc1O,58,x,n,x,x,x
Nc1nonc1-c1nc2ccccc2n1Cc1ccc(F)cc1Cl,n,n,n,n,n,n
Cc1cc(C)n2nc(C(=O)Nc3ccc4c(c3)OCO4)cc2n1,n,3.33,n,n,n,n
CC1(C(=O)NCc2cccc3ccccc23)CCN1C(=O)C1(c2ccccc2)CCCC1 (stereo not given),n,x,x,x,x,x
O=C1C(C=Nc2ccccc2O)=C(O)c2ccccc21,n,5,n,n,n,85
Cc1occc1C(=O)Nc1ccc2c(c1)CCC2,n,4.7,n,144,n,n
CCc1nc2ccc(C(=O)Nc3cc(-c4ccccc4)ccc3OC)cn2c1N(C)Cc1nccs1,n,x,x,x,x,x
Cc1ccc2nc(/C=C/c3cccc(F)c3)ccc2c1,n,7.4,n,214,n,52
COC(=O)CSc1ccc(-c2nc3ccc(C)cc3[nH]2)cn1,n,n,n,n,n,61
SMILES,C8 TRAIL sens,NF-kB expr up,PPC-1+TRAIL kill,APP 5'UTR act,FLuc act counter,FLuc inh counter
CCC(=O)NCc1cc(-c2nn(C)c(=O)c3ccccc23)ccc1C,n,n,n,n,n,n
CCCCNC(=O)c1nc(-c2cnc(C)cn2)oc1-c1ccc(Cl)cc1,n,x,x,x,x,x
Oc1ccc(CN2CCN(c3ccccc3)CC2)c2cccnc12,n,n,n,n,n,n
O=C(NC1CCCCC1)c1nc(-c2c(F)cccc2F)oc1-c1ccccc1,n,x,x,x,x,x
Oc1ccccc1-c1cc(-c2ccco2)[nH]n1,n,3.94,n,n,n,n
CC(C)(C)NC(=O)C(c1ccnc2ccccc12)n1c(=O)c(-c2ccco2)nc2ccccc21 (stereo not given),n,x,x,x,x,x
Cc1ccc(-n2c(C)cc(C(=O)COC(=O)c3ccc[nH]c3=O)c2C)cc1,61,n,n,n,n,81
O=C1c2ccccc2C(c2nc3ccccc3[nH]2)N1Cc1ccco1 (stereo not given),n,x,x,x,x,x
CN(C)c1ccc(CC(=O)N2CCCC(c3cc(C(=O)Nc4ccc5c(c4)OCO5)no3)C2)cc1 (stereo not given),n,x,x,x,x,x
COc1ccc(-c2nc3c(Br)c(N)c(Br)cc3o2)cc1,n,n,x,n,n,n
COc1ccc(N=C2C(=Nc3ccc(OC)cc3)N(c3ccc(OC)cc3)C(=S)N2C(=O)c2ccc(OC)cc2)cc1,n,n,n,n,n,n
CNC(=O)c1ccsc1NC(=O)c1ccc2c(c1)CCCC2,n,n,n,n,n,74.3
O=C(Nc1cccc(Oc2ccc(C(=O)O)c(C(=O)O)c2)c1)c1ccc(-c2ccccc2)cc1,54,x,n,x,x,x
